# Source: PubChem BioAssay (several laboratories)
# Hits are enriched below; roughly 2.2% of the tested compounds scored in any of these assays.
# HCV NS3 hel inh: inhibitors of HCV NS3 helicase, primary screen, biochemical, Cy5 molecular beacon fluorescence; inhibition, % at 10.9 µM; Hepatitis C virus NS3 helicase; NS3 helicase DNA unwinding; 290,000 compounds, 0.56% hits;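 active = inhibition above the mean of all tested compounds plus 3 SD, set per campaign, cut at about 35% in these data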
#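 System: NS3 helicase fragment of HCV / Schedule: 1 h at 25 °C / Control set: DMSO alone as 0% and 110 µM thioflavine S as 100% / Reagent: Cy5/quencher beacon DNA duplex and ATP to start / Technique: Cy5 fluorescence / Replication: singlicate / Evaluation: % inhibition of end-to-start signal ratio versus controls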
# GPR7 antag: GPR7 receptor antagonists, primary screen, cell-based, fluorescence, single concentration; Neuropeptides B/W receptor type 1 (Homo sapiens), P48145; inhibition, % at 4.4 µM; 290,000 compounds, 1.1% hits; AID 1861, 2009; GPR7-expressing cells, fluorescence antagonist assay; in the data active = inhibition above about 16%, passing the limit was not always enough;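 also: cells stimulated with the agonist NPW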
# DNA FID counter: compounds displacing fluorescent DNA intercalator, primary screen, artefact control for HCV NS3 helicase inhibitor project, biochemical, FID fluorescence. DNA fluorescent intercalator displacement. inhibition, % at 7.9 µM. 290,000 compounds, 0.17% hits; in the data active = inhibition above about 37%;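 also: higher means more ethidium bromide displaced from hairpin DNA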
# HCV core dimer: inhibitors of HCV core protein dimerization, primary screen, biochemical, TR-FRET, high-throughput | AID 1899, 2009 | inhibition, % at 5 µM | TR-FRET GST/Flag-core106 dimerization, 1536-well | 300,000 compounds, 0.33% hits;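 active = inhibition above the mean of all tested compounds plus 3 SD, set per screening campaign, cut at about 45% in these data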
#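 Test system: GST/Flag-tagged HCV core106 proteins; Medium: KF-containing HEPES buffer, pH 7.45, DTT, CHAPS, BSA; Times: compound-protein-antibody incubation 4 h at 22.5 °C; Detection: TR-FRET 671 and 617 nm emission; Benchmarks: wells lacking GST-core106 and wells with excess unlabelled core106.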
# DAGLB inhibitor: DAGLB lipase inhibitors, primary screen, biochemical, fluorescence, HTS; Diacylglycerol lipase-beta (Homo sapiens), Q8NCG7; HEK293T DAGLB membrane lysate, EnzChek fluorogenic substrate; inhibition, % at 5.17 µM; 340,000 compounds, 0.059% hits; AID 504411, 2011; in the data active = inhibition above about 34%
# Target sequence (Q8NCG7 whole entry, looked up): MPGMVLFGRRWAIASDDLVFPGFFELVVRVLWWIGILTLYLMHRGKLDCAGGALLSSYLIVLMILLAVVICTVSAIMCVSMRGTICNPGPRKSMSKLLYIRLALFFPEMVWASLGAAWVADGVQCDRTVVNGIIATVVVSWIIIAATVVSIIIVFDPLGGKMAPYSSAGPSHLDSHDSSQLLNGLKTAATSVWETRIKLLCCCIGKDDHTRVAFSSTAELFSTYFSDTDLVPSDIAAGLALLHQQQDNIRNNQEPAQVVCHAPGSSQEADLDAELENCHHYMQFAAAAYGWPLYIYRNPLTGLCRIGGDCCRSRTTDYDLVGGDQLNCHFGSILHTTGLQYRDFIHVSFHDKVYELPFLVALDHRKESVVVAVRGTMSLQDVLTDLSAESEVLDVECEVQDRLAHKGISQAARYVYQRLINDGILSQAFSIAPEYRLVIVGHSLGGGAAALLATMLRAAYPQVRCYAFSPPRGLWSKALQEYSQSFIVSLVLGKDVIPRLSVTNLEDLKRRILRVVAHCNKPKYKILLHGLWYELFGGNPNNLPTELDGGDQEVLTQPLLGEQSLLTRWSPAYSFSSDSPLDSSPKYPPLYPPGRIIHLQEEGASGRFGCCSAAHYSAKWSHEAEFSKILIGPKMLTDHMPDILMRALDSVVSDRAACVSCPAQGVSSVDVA
# GRK2 inh: compounds blocking aptamer binding on GRK2 – biochemical, human GRK2, bead flow cytometry, HTS, primary screen; Beta-adrenergic receptor kinase 1 (Homo sapiens), P25098; FAM-aptamer displacement from GRK2; inhibition of aptamer binding, % at 10 µM; 330,000 compounds, 0.59% hits; AID 488847, 2010;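 active = inhibition of aptamer binding above 40%, roughly 3 SD of noise, on plates passing a quality check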;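 also: median bead fluorescence of bound FAM aptamer so fluorescent compounds give negative values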
# GPR7 antag cf: GPR7 receptor antagonists, confirmation, cell-based, fluorescence, single concentration; shares compounds with GPR7 antag; 2,400 compounds, 52% hits; GPR7-expressing cells, calcium fluorescence antagonist mode; inhibition, % at 4.4 µM; in the data active = inhibition above about 24%;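 also: stimulated with the GPR7 agonist NPW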
# MCHR1 antagonist: MCHR1 antagonists in cells, counter-screen for GPR7 antagonist project, cell-based, fluorescence, human; inhibition, % at 4.4 µM; MCHR1-expressing cells, fluorescence antagonist assay; 2,400 compounds, 62% hits; shares compounds with GPR7 antag; in the data active = inhibition above about 22%
# A number is an active result; 0 = inactive; - = not tested or not shown.
SMILES,HCV NS3 hel inh,GPR7 antag,DNA FID counter,HCV core dimer,DAGLB inhibitor,GRK2 inh,GPR7 antag cf,MCHR1 antagonist
Cc1cccc(NC(=O)NCc2ccc3c(c2)cc(C)n3C)c1,0,0,0,0,0,0,-,-
C[C@H]1CN([C@@H](C)CO)C(=O)CCCn2cc(nn2)CO[C@@H]1CN(C)S(=O)(=O)c1cccc(F)c1,-,-,-,-,0,-,-,-
COc1ccc(S(=O)(=O)N2CCN=C2SCc2cccc(F)c2)cc1,0,27,0,0,0,0,27,46
CCN(C(=O)COC(=O)c1cc([N+](=O)[O-])ccc1N1CCOCC1)C1CCS(=O)(=O)C1 (centres undefined),-,-,-,0,0,0,-,-
CCOCCCn1c(=N)c(C(=O)NCc2ccc3c(c2)OCO3)cc2c(=O)n3ccccc3nc21,0,22,0,-,-,-,29,0
O=[N+]([O-])c1ccc(C(=S)N2CCN(c3ccc(F)cc3)CC2)cc1,0,40,0,0,0,0,0,28
O=[N+]([O-])c1ccc(N2CCN(C(=S)NCc3ccc(Cl)cc3)CC2)cc1,0,51,0,0,0,0,81,87
Cn1cc(C(=O)c2cccc(Cl)c2)cc1/C=N\O,0,22.0,0,0,0,0,0,0
O=[N+]([O-])c1c(Nc2ccc(O)cc2)cc(Cl)c2nonc12,0,83,0,0,0,0,94,102
COC(=O)c1cc(S(=O)(=O)N2CCN(c3ccc([N+](=O)[O-])cc3)CC2)c[nH]1,0,32,0,0,0,0,0,0
COc1ccccc1-c1cc(C(=O)N/N=C/c2ccc(C)s2)c2ccccc2n1,0,0,0,0,0,0,-,-
O=C(/C=C/c1ccccc1Cl)c1ccc(O)cc1,0,0,0,0,0,0,-,-
O=C(CCC(=O)N1CCCCCC1)Nc1ccc([N+](=O)[O-])cc1,0,34,0,0,0,0,0,0
COC(c1ccc(Cl)cc1)(c1ccc(Cl)cc1)C(Oc1nccc(C)n1)C(=O)O (centres undefined),0,0,0,0,0,0,-,-
O=C(NCCSc1c[nH]c2ccccc12)c1c(F)cccc1F,0,23,0,0,0,0,33,33
N=c1c(C(=O)NC2CCCCC2)cc2c(=O)n3ccccc3nc2n1CCc1ccccc1,0,32,0,0,0,0,39,25
CCOc1ccc(N2CC(C(=O)Nc3ccc(S(=O)(=O)Nc4nccs4)cc3)CC2=O)cc1 (centres undefined),0,0,0,0,0,0,-,-
O=C1C(=NO)CC(c2ccccc2)N1c1ccccc1 (centres undefined),-,-,-,-,0,-,-,-
CCOC(=O)N1CCN(c2nc(-c3ccccc3)c3ccccc3n2)CC1,0,0,0,0,0,0,-,-
CC(=O)N1CN(C2CCCC2)Cc2c1sc1c2CCCC1,0,24,0,0,0,0,0,0
Cc1ccccc1NC(=O)c1cccc(S(=O)(=O)Oc2ccc([N+](=O)[O-])cc2)c1,0,27,0,0,0,0,44,42
COC(=O)c1cc(S(=O)(=O)N2CCN(c3ccc(C(C)=O)cc3)CC2)cn1C,0,25,0,0,0,0,0,41
Nc1[nH]nc2nc3ccccc3cc12,0,0,0,0,0,0,-,-
O=C(NCCCCc1ccccc1)C12CN(Cc3ccccc3)CC1C(c1cccc([N+](=O)[O-])c1)=NO2 (centres undefined),0,0,0,0,0,0,-,-
N#Cc1ccccc1S(=O)(=O)N1CCN(C(=O)C2CCCC2)CC1,0,0,0,0,0,0,-,-
SMILES,HCV NS3 hel inh,GPR7 antag,DNA FID counter,HCV core dimer,DAGLB inhibitor,GRK2 inh,GPR7 antag cf,MCHR1 antagonist
CCOC(=O)C1CCN(CC(O)COCc2ccccc2)CC1 (centres undefined),0,0,0,0,0,0,-,-
CS(=O)(=O)N(CC(=O)Nc1ccc(F)c(F)c1)c1cccc([N+](=O)[O-])c1,0,32,0,0,0,0,0,0
CCc1cc2cc(C(=O)N3CCN(Cc4ccccc4)CC3)sc2s1,0,28,0,0,0,0,0,45
CCn1c(COc2ccc(C)cc2)nnc1SCC(=O)NCc1ccco1,0,24,0,0,0,0,0,0
CCc1nc(N[C@@H](Cc2c[nH]c3ccccc23)C(=O)O)c2oc3ccccc3c2n1,0,0,0,0,0,0,-,-
O=C(CSc1nc2ccccc2n1Cc1ccccc1)N/N=C/c1ccccc1C(=O)O,0,0,0,0,0,0,-,-
Cn1ccnc1C1CCCCN1Cc1nc(-c2ccc(Cl)cc2)no1 (centres undefined),0,26,0,0,0,0,34,22
CCN1CCN(c2cc(N3CCN(C(=O)c4ccco4)CC3)c3c4c(onc24)-c2ccccc2C3=O)CC1,0,0,0,0,0,0,-,-
OCCN1CCN(C(=S)Nc2cccc(C(F)(F)F)c2)CC1,0,0,0,0,0,0,-,-
Clc1ccc(-c2noc(CSc3nnc(Cc4cccs4)n3-c3ccccc3)n2)cc1,0,28,0,0,0,0,0,42
O=C(NCc1ccncc1)Nc1ccc(F)cc1,0,31,0,0,0,0,0,0
COc1ccc(N2C(=O)/C(=C3/C=CC=CN3C)SC2=S)cc1,0,23.6,0,0,0,0,0,0
COc1ccc(CC(=O)N2CCN=C2SCc2cccc([N+](=O)[O-])c2)cc1,0,21,0,0,0,0,41,58
N#CCCn1cc(/C=N/O)c(-c2ccc(-c3ccccc3)cc2)n1,0,27,0,0,0,0,31,42
CCCCCCCCCn1c2c(c(=N)c3c1CCC3)CCC2,0,78,0,0,0,0,78,73
Cc1ccc(-n2c(SCC(N)=O)nnc2-c2ccc(S(=O)(=O)N3CCCCC3)cc2)c(C)c1,0,35,0,0,0,0,45,0
O=C(NCCS(=O)(=O)N1CCCCC1)c1ccccc1,-,-,-,0,0,0,-,-
COc1cccc(NC(=O)c2nnn(Cc3ccc(Br)cc3F)c2N)c1,0,24,0,0,0,0,53,53
CCC(=O)Nc1cc(OC)c(NC(=S)Nc2ccccc2CC)cc1OC,-,-,-,-,0,-,-,-
O=[N+]([O-])c1cccc2c(S(=O)(=O)N3CCCCC3)cccc12,0,0,0,0,0,0,-,-
